Experimental data from ChEMBL document CHEMBL4513216, “Probing the Open Global Health Chemical Diversity Library for Multistage-Active Starting Points for Next-Generation Antimalarials” (ACS Infect Dis, 2020).

Test: Toxicity liver stage against HepG2, at 10uM
Assay type: cell-based
Set-up: test concentration 10 uM, cell line HepG2-A16-CD81EGFP
Details: human, HepG2-A16-CD81EGFP cells; read-out: INHIBITION
Summary of the method: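 Uninfected HepG2-A16-CD81EGFP cells, 3 × 10^3 per well, 1536-well, plated on prespotted compound at 10 μM final, parasite-free screening media added to match infected plates; puromycin 10 μM positive, DMSO 0.5% negative; run in parallel with 48 h PbLuc assay at 37 °C, 5% CO2; viability by CellTiter-Glo luminescence, normalized to controls.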

Going from `COCCCN(Cc1ccccn1)S(=O)(=O)Cc1ccccc1` to `O=C(Cc1ccccc1)NCCNC(=O)c1scnc1Cl`, the cytotoxicity at 10 µM falls from 14.4% to -1.55%.

First: CC(=O)N1CC[C@H]2NC(=O)N(Cc3ccccc3)C(=O)[C@H]21
Second: O=C1CO[C@H]2CN(Cc3ccccc3Br)C[C@@H]2N1
The cytotoxicity at 10 µM of the first is higher: 4.47% for the first, 2.13% for the second.

Compared with `Cc1nn(-c2cc(Cl)cc(Cl)c2)c(C)c1CCC(=O)O`, `Cn1nc(C(=O)N2CCOCC2)cc1C(=O)Nc1cc(Cl)cc(Cl)c1` is higher in cytotoxicity at 10 µM: 3.8% for the first, 27.9% for the second.

Compared with `Cn1nc(-c2cccc(Cl)c2)c(Br)c1C(=O)O`, `Cc1n[nH]c(C)c1CNCC(O)c1cccc(Cl)c1` (stereo not given) is higher in cytotoxicity at 10 µM: -56.5% for the first, 4.91% for the second.

Compared with `c1cc(-c2nnc3sc(CCN4CCCC4)nn23)ccn1`, `Cc1nnc2n1CCN(Cc1ncc(-c3ccc(F)cc3)o1)C2` is lower in cytotoxicity at 10 µM: -4.31% for the first, -10.7% for the second.

First: Cc1nn(Cc2ccc(C(=O)NCCCN3CCCC3=O)o2)c(C)c1Br
Second: COc1ccccc1-n1cc(C(=O)NCCCn2nc(C)nc2C)cn1
The cytotoxicity at 10 µM of the first is higher: 9.35% for the first, 5.02% for the second.

Going from `CC(C)N1CCC(c2cnc(-c3cncnc3)cn2)CC1` to `COc1ccc(NC2CCCN(Cc3cnc(N(C)C)s3)C2)cc1` (stereo not given), the cytotoxicity at 10 µM falls from 2.55% to 0.88%.

Compared with `CC(=O)N1CCN(CCCOc2ccccc2F)CC(C(N)=O)C1` (stereo not given), `CCc1nc(C2CCCN2CCC(=O)N2CCc3ccccc32)no1` (stereo not given) is higher in cytotoxicity at 10 µM: -28.7% for the first, -23.7% for the second.

Going from `CNC(=O)c1cn[nH]c1C1(C)CCCN(Cc2nccn2C(C)C)C1` (stereo not given) to `CC(C)c1nc2c(n1C)CCN(CC(=O)Nc1nccs1)C2`, the cytotoxicity at 10 µM rises from -2.73% to 1.88%.

Compared with `COc1ccc(C2Nc3cc(Cl)ccc3C3=NCCN32)cc1CO` (stereo not given), `Cn1ccc(C(=O)NCc2ccc(N3CCCCC3)nc2)cc1=O` is higher in cytotoxicity at 10 µM: -19.3% for the first, -10.8% for the second.

Compared with `CC[C@@H]1C[C@H](C(F)(F)F)n2nc(C3CCN(S(=O)(=O)CC)CC3)cc2N1`, `CCn1ncc(CN2C[C@@H]3CCCN3C[C@@H]2CCSC)c1C` is higher in cytotoxicity at 10 µM: -28.2% for the first, -27.3% for the second.

Compared with `CN(CC1(O)CCN(c2ccccn2)C1)C(=O)Cc1ccsc1` (stereo not given), `N#Cc1cccnc1N1CCCN(C(=O)CCc2cccs2)CC1` is lower in cytotoxicity at 10 µM: -11.7% for the first, -15.8% for the second.

First: CCCn1nnnc1CN(CC)CC1COc2ccccc2O1 (stereo not given)
Second: Cc1nc(C2CCCN2CC(=O)N2CCc3ccccc32)no1 (stereo not given)
The cytotoxicity at 10 µM of the first is higher: 13.3% for the first, -19.6% for the second.

Going from `CN1CCN(S(=O)(=O)c2ccc(Sc3nccn3C)nc2)CC1` to `C=C(C)COc1cccc(C(=O)N2CCC3(CC2)CN(C)CCN3C)c1`, the cytotoxicity at 10 µM falls from 10.2% to -52.4%.

First: CS(=O)(=O)CCn1ccc(NC(=O)c2c(F)cccc2F)n1
Second: COC(=O)c1cccc(NC(=O)CCn2nc(-c3cccs3)oc2=O)c1
The cytotoxicity at 10 µM of the first is higher: 18.2% for the first, -8.13% for the second.

Going from `O=C(O)c1ccn(-c2ccc(NC(=O)c3ccccc3Cl)cc2)n1` to `CC(=O)c1ccc(-c2cnn(CC(=O)Nc3ccnn3C)c2)nc1`, the cytotoxicity at 10 µM rises from -140% to 1.99%.

First: Cc1cc(C)c(CNC(=O)NCCNc2ccccn2)c(=O)[nH]1
Second: Cc1cc(C)n(CC2CN(Cc3ccc(C(N)=O)cc3)CCO2)n1 (stereo not given)
The cytotoxicity at 10 µM of the first is lower: -37% for the first, -15.1% for the second.

Compared with `Cc1cnn(CC2CCCN2C(=O)CCc2ccco2)c1` (stereo not given), `COc1ccc(C2=CCN(C(=O)CN(C)Cc3ccco3)CC2)cc1` is lower in cytotoxicity at 10 µM: -4.7% for the first, -6.16% for the second.

Going from `CCc1noc(CC)c1CC(=O)N1CCN(C(C#N)C(C)C)CC1` (stereo not given) to `CCc1csc(C2CCCN(C(=O)COc3cc(C)on3)C2)n1` (stereo not given), the cytotoxicity at 10 µM falls from -9.66% to -9.71%.

Going from `COc1ccsc1C(=O)Nc1cc(Br)c(=O)n(C)c1` to `Cc1cccc(NC(=O)N2CCN(Cc3noc(C4CC4)n3)CC2)c1`, the cytotoxicity at 10 µM rises from -11% to -10.1%.

Compared with `Nc1ncccc1CN1CCCn2nc(CCC(=O)NC3CC3)cc2C1`, `Cc1nc2c(c(NC3CCN(Cc4cccnc4)CC3)n1)CCNCC2` is lower in cytotoxicity at 10 µM: 1.45% for the first, -1.14% for the second.

First: CC(C)[C@H]1CN(Cc2ccccc2C#N)C[C@@H]1NC(=O)C1CCOCC1
Second: CCOCCC(=O)N1C[C@@H]2CC[C@H]1CN(Cc1ccncc1)C2
The cytotoxicity at 10 µM of the first is higher: 1.47% for the first, -11.1% for the second.

Work on `c1cnc(N2CCC3(COCCN(CC4CC4)C3)C2)nc1` (stereo not given) yielded a cytotoxicity at 10 µM of 0.668%.
